According to ChEMBL document CHEMBL4513216, “Probing the Open Global Health Chemical Diversity Library for Multistage-Active Starting Points for Next-Generation Antimalarials” (ACS Infect Dis, 2020):

Test: Toxicity liver stage against HepG2, at 10uM
Type: cell-based
Set-up: test concentration 10 uM, cell line HepG2-A16-CD81EGFP
Conditions: human, HepG2-A16-CD81EGFP cells; read-out: INHIBITION
Outline: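 Uninfected HepG2-A16-CD81EGFP cells, 3 × 10^3 per well, 1536-well, plated on prespotted compound at 10 μM final, parasite-free screening media added to match infected plates; puromycin 10 μM positive, DMSO 0.5% negative; run in parallel with 48 h PbLuc assay at 37 °C, 5% CO2; viability by CellTiter-Glo luminescence, normalized to controls.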

Row | Structure (SMILES) | cytotoxicity at 10 µM [%]
1 | NC(=O)C1CCN(C(=O)CCSCc2ccccc2)CC1 | 4.22
2 | Cn1c(CO[C@H]2CN(S(C)(=O)=O)C[C@H]2F)nc2ccccc21 | -0.714
3 | CC(C)NC[C@H]1COCc2nc3cccnc3n21 | -5.38
4 | CC(C)CC(=O)N1CCC2(CC1)[C@@H]1CN(C(=O)N(C)C)C[C@@H]1C(=O)N2C | 4.85
5 | O=C(C1CCOCC1)N1CC[C@@H](O)[C@@H]1Cc1ccccc1 | 0.375
6 | COc1ncnc2c1CCN(C(=O)NCc1cccc(F)c1)CC2 | -7.27
7 | O=C(C1CCCO1)N1CC[C@@H]2CN(Cc3ccccc3)S(=O)(=O)[C@@H]2CC1 (stereo not given in full) | 12.9
8 | O=C(N[C@@H]1CN(c2ncc(F)cn2)[C@@H]2COC[C@@H]21)c1cscn1 | -139
9 | CN1CCC2(CC1)CN(C)C(=O)C[C@@H]2C(F)(F)F | -144
10 | CN(C)Cc1nn(C)c2c1CCN(C(=O)c1cccnc1)C2 | 6.24
11 | COc1cccc(N2CCN(CC(O)c3ccc(C)cc3)CC2)c1 (stereo not given) | -11.6
12 | Cc1ccccc1OC1CCN(CC(=O)Nc2cn(C)nc2C)CC1 | -0.0825
13 | CCCN1CCCCCC1Cc1c(C(=O)NC)sc2ccccc12 (stereo not given) | 8.53
14 | Cc1ccc2c(CC(=O)N3C[C@@H](O)[C@H](N(C)C)C3)coc2c1 | 10.4
15 | CC(=O)N1CCC(c2cncc(N3CCCCCC3)n2)CC1 | 11.3
16 | O=C(CC1CC1)N1CCC(O)(CN2CCN(c3ccccc3)CC2)C1 (stereo not given) | -11.2
17 | Cn1nccc1CN1CCCC(COc2ccccc2F)C1 (stereo not given) | -9.54
18 | COCC(=O)N1CCC(Cc2nccnc2-c2c(C)n[nH]c2C)C1 (stereo not given) | -11.7
19 | CN(C)CC1(O)CCN(S(=O)(=O)c2ccc(Cl)cc2)C1 (stereo not given) | -13.9
20 | Cc1ccsc1C(=O)N1CCCC(c2[nH]ncc2S(C)(=O)=O)C1 (stereo not given) | -5.39
21 | Nc1ncnc2c1ncn2[C@H]1CCN(Cc2ccsc2)CC[C@@H]1O | -4.25
22 | CCOCC1CCN(C(=O)C(c2c(F)cccc2F)N(C)C)CC1 (stereo not given) | -3.12
23 | Cc1nc(-c2cc(C(=O)NC(C)(C(=O)O)C(C)C)co2)cs1 (stereo not given) | 1.84
24 | O=C(c1sccc1-n1cnnn1)N1CCCCC1 | 6.56
25 | Cc1ccccc1N1CCN(CCS(=O)(=O)c2ccc(Br)cc2)CC1 | 18.7
26 | Cc1nnc(NC(=O)CN2CCc3c(nc(C(C)C)n3C)C2)s1 | -1.94
27 | C1CCC(NC2CCCN(Cc3noc(C4CC4)n3)C2)C1 (stereo not given) | -5.05

Row | Structure (SMILES) | cytotoxicity at 10 µM [%]
28 | CC(C)CNC(=O)c1ccc(NC(=O)NC(C)(C)CO)cc1Cl | 6.27
29 | COc1ccc(C)cc1-n1ccc(C(=O)NCC2CCCOC2)n1 (stereo not given) | -2.51
30 | COc1cc(CNC(C)Cn2ccnc2)cc2c1OCCO2 (stereo not given) | -94.1
31 | CCNC(=O)c1cnc(Cc2ccc(F)cc2)s1 | 4.44
32 | CC(CNC(=O)c1ccc(Cl)cc1I)N1CCCC1 (stereo not given) | -5.69
33 | CN(C)c1cc(C(=O)NCCc2nnc(-c3ccco3)[nH]2)ccn1 | -0.653
34 | CN(C)C(=O)Cc1nc(CN2CCOC(Cn3cccn3)C2)cs1 (stereo not given) | 0.743
35 | CN(Cc1nccn1CC(F)(F)F)C(=O)c1ccc(F)cc1F | 3.3
36 | NC(=O)C(CNC(=O)COCC(F)(F)F)Cc1ccc(F)cc1 (stereo not given) | -5.36
37 | Cc1ncsc1C(=O)Nc1cccc(OCC(F)F)n1 | -1.4
38 | CN(Cc1ccc(Cl)s1)C1CCCN(c2cccnn2)C1 (stereo not given) | -4.27
39 | Cc1cn2c(=O)c(-c3ccnc(N[C@@H]4CCOC4)n3)cnc2s1 | -9.19
40 | CC(=O)N1CCC(n2ccc(-c3cnc(N4CCOCC4)nc3)n2)CC1 | -10.4
41 | CCCc1ncc(CN(C)C2CCCN(CCc3ccccc3)C2)cn1 (stereo not given) | 0.301
42 | CSCCCNC(=O)C(c1cccc(F)c1)N(C)C (stereo not given) | 0.28
43 | O=C(CN1CC(c2ccccc2)CC1=O)NCc1cc2n(n1)CCNC2 (stereo not given) | 1.05
44 | CCOCC1CCN(C(=O)C(c2ccc(F)cc2)N(C)C)CC1 (stereo not given) | 1.31
45 | CC(=O)N1C[C@H](NS(=O)(=O)N2CCOCC2)[C@@H](c2ccc(C)o2)C1 | -1.43
46 | CCCc1nc(C)cc(NC(C)Cc2cnccn2)n1 (stereo not given) | -0.166
47 | O=C(O)c1ccc(CNC(=O)C2CCN(C(=O)C3CCC3)CC2)s1 | 0.993
48 | NC(=O)NCC(=O)N1CCCC(c2nccn2CC2CCC2)C1 (stereo not given) | -4.59
49 | Cc1ccsc1S(=O)(=O)N1CCc2c(c(C(=O)O)nn2CC2CC2)C1 | -0.714
50 | CCOC(=O)N1CCC(NC(C)c2ccccc2-n2cccn2)CC1 (stereo not given) | -7.28
51 | O=C(NCc1nc(C2CCCCC2)no1)C1CC(=O)N(C2CCCC2)C1 (stereo not given) | 0.761
52 | N#Cc1cccc(N2CCC3(CCC(=O)N(CCCO)C3)CC2)n1 | 2.11
53 | Cc1c[nH]c(CN(C)C(=O)c2ccc(CSc3nnc[nH]3)o2)n1 | 1.12
54 | N#Cc1cccc(N2CCC3(CCC(=O)N(CC(N)=O)C3)CC2)n1 | 3.14

Row | Structure (SMILES) | cytotoxicity at 10 µM [%]
55 | CN(C)C(=O)N1CCn2nc(CNC(=O)CCC(F)(F)F)cc2C1 | 5.6
56 | NC(=O)c1cc(C2CCCN(C(=O)CCc3cccs3)C2)n[nH]1 (stereo not given) | 2.33
57 | Cc1csc(N2CCN(C(=O)C(C(C)C)n3cncn3)CC2)n1 (stereo not given) | -13.1
58 | CC(C)c1nnc2n1CCN(Cc1nc(-c3ccoc3)no1)C2 | -3.69
59 | Cc1cc(C(=O)NCc2ccnc(N3CCN(C)CC3)c2)no1 | -6.63
60 | Cc1nc2ccccc2c(=O)n1CCC(=O)N1CCCC1 | -10
61 | COc1ccc(NC(=O)N(C)Cc2ccsc2)cn1 | -2.36
62 | CCNc1cc2c(nn1)CCN(C(=O)CC1CCCC1)C2 | -3.87
63 | CCNc1cc2c(nn1)CCN(C(=O)c1cc3ccccc3o1)C2 | 3.88
64 | Cn1ccc(C(=O)NCc2ccc(N3CCCCCC3)nc2)cc1=O | -3.18
65 | COCCc1noc(CN2CCCC2c2c(C)nn(C)c2OC)n1 (stereo not given) | -2.36
66 | CCn1cnnc1CNC(=O)N1CCC(O)CC1 | -4.86
67 | O=C(NCCc1ccc(Cl)s1)N1CCS(=O)(=O)CC1 | 1.92
68 | Cc1ccccc1OCC(O)CN1CCC(Cn2cccn2)CC1 (stereo not given) | -0.972
69 | Cc1ccc(F)c(S(=O)(=O)NCc2cccc(C(=O)N3CCCC3)c2)c1 | -11.1
70 | Cc1cnn(CC2CCCN2C(=O)c2ccc3[nH]c(=O)[nH]c3c2)c1 (stereo not given) | -3.98
71 | CCn1cc(NC(=O)NCCN2CCc3ccccc3C2)cn1 | -2.87
72 | Cc1nc(C)n(C2CCCN(C(=O)c3cccnc3NC(C)C)C2)n1 (stereo not given) | -2.28
73 | CN(C)c1ncccc1C(=O)N1CCCN(c2cccnn2)CC1 | 9.41
74 | Cc1nc(CN(C)C2CCN(CC(=O)N3CCOCC3)C2)no1 (stereo not given) | -4.91
75 | O=C([C@H]1CCCO1)N1CCC2(CC1)CNCc1ccccc12 | -2.57
76 | CS(=O)(=O)N1CC2(CCN(C(=O)c3ccncc3)CC2)c2ccccc21 | 2.23
77 | O=S(=O)(C1CC1)N1CC[C@]2(C[C@@H](Oc3ccccn3)CO2)C1 | -10.4
78 | CCS(=O)(=O)N1CCO[C@H]2[C@H](Oc3ncccc3F)CC[C@@H]21 | 2.63
79 | CC(=O)N1[C@H](CN(C)C)C[C@@H]2CN(C(=O)c3ccno3)CC[C@@H]21 | 4.35
80 | CN(C)C(=O)CN1C(=O)CCC12CCN(Cc1ccsc1)CC2 | -3.13
